Assay outcomes (PubChem)
AP complement – orthogonal test for alternative complement pathway inhibitors | inhibition, % at 5 µM | AID 1235 | 62,000 compounds, 0.08% hits | Human serum alternative complement pathway, LPS-coated ELISA, C3 deposition; tested in compound mixtures;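 active = inhibition above 30% in each of the two pooled mixtures holding the compound, so the lower value exceeds 30%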;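 note: 0% = serum in Mg-EGTA without compound and 100% = EDTA serum blank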
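Test system – human serum alternative complement pathway, C3 deposition on LPS-coated wells · Buffer or medium – diluted human serum in Mg2+-EGTA GVB++ · Compound dosing – 5 µM each compound, pools of ten, 50 µM per pool · Schedule – 1 h serum-compound exposure at 37 °C · Measured by – Anti-C3 ELISA, OD 450 nm · Read-out basis – percent inhibition of C3 deposition onto LPS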
M1 ag – agonists of M1 muscarinic receptor | CHO-M1 cells, Fluo-4 calcium fluorescence, agonist mode; active compounds read high | B-score at 10 µM | 64,000 compounds, 3% hits;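 active = fluorescence rise, raw or as B-score row- and column-corrected plate score, outside the 99.7% band of its plate's samples, either direction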
M1 antag – blocks the rat M1 muscarinic receptor response to acetylcholine; CHO-M1 cells, Fluo-4 calcium, ACh EC80 antagonist mode; active compounds read low; B-score at 10 µM; 64,000 compounds, 3.4% hits;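 active = calcium fluorescence response, raw or row-and-column corrected B-score, differing from the plate sample mean either way at a set confidence level, mostly lower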
Target sequence (P08482 whole entry, looked up): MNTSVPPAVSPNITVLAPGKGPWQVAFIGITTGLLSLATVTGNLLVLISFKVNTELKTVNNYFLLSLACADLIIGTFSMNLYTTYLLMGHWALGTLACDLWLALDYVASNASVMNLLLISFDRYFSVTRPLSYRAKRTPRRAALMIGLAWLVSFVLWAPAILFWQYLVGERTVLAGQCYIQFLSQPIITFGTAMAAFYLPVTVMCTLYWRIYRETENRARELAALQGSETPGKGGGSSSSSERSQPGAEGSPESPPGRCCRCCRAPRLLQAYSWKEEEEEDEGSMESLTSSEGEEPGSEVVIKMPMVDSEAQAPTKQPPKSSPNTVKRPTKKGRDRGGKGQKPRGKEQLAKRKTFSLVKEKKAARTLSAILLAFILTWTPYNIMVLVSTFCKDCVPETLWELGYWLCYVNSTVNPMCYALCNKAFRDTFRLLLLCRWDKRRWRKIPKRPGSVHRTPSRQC
D1 mod – D1 dopamine receptor (human) allosteric modulation | HEK293 D1, CRE-luciferase, dopamine EC30 potentiation; actives deviate in either direction | B-score at 10 µM | AID 641 | 58,000 compounds, 5.9% hits;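 active = luminescence count or its row- and column-corrected plate score outside the 99.7% band of the plate's sample wells, on either side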
mHtt clearance – mutant huntingtin protein clearance. HeLa Exon1htt(103Q)mCFP, aggregate imaging; zero = plate's median compound well. inhibition, % at 1.5 µM. 47,000 compounds, 0.42% hits. AID 853;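 active = inhibition of aggregate fluorescence above about 70%, also judged a hit by eye on the cell image, limit read from the data, passing the limit was not always enough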;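 note: cells exposed to compound for three days before fixation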
D1 mod confirm – confirmation of human D1 dopamine receptor allosteric modulators. shares compounds with D1 mod. HEK293 D1 CRE-luciferase, dopamine EC30 potentiation; active compounds read high. luminescence at 10 µM. 2,200 compounds, 88% hits;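 active = luminescence in either of two replicates above the same-plate mean plus 3 SD of the low-dose dopamine control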
D1 no dopamine – secondary test of D1 modulators: activity without dopamine; HEK293 D1 CRE-luciferase, luminescence, no dopamine; active compounds read high; AID 646; 1,900 compounds, 0.8% hits; shares compounds with D1 mod; luminescence at 10 µM; in the data active = luminescence above about 3900
Isoprot counter – counter-screen for D1 modulators: isoproterenol response in HEK293 cells; shares compounds with D1 mod; HEK293 D1 CRE-luciferase, isoproterenol EC30 counter-screen; calls only at 10 µM; 2,200 compounds, 63% hits;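 active = luminescence in either replicate above plate mean of wells with a partly effective reference agonist dose plus 3 SD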;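 note: isoproterenol raises cAMP through native beta-adrenoceptor Gs so signal bypasses D1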
* hit, by the source's call. A selection: hits, their analogues and other compounds. The true share with any hit is near 9%.

Screening Cc1ccccc1CN1CCN(CC(=O)NCc2ccc3c(c2)OCO3)C1=O returned AP complement -3.9, M1 ag -0.00135, M1 antag 1.51, D1 mod -0.419 and mHtt clearance -17.5.
CC(=O)c1ccc(NC(=S)N2C(C)CCCC2C)cc1 (centres undefined) was read as mHtt clearance 43.5.
Screening CCC(=O)NC(Nc1sc2c(c1C(=O)OC)CCN(C)C2)(C(F)(F)F)C(F)(F)F returned mHtt clearance 10.5.
`CCN(CC)C(=O)c1sc(NC(=O)Cc2cccs2)c(C#N)c1C` gave AP complement 10.0, M1 ag -0.0863, M1 antag 0.32, D1 mod 6.95*, mHtt clearance -31.6, D1 mod confirm 11496*, D1 no dopamine 1544 and Isoprot counter inactive.
N#CCSc1nc2c(sc(=S)n2Cc2ccco2)c(=O)n1-c1ccc(F)cc1 was read as AP complement 11.6, M1 ag 1.04, M1 antag 0.414, D1 mod 2.97*, D1 mod confirm 10848*, D1 no dopamine 1572 and Isoprot counter inactive.
Screening CCOC(=O)c1c(N)sc(C(=O)N(C)C)c1C returned AP complement -15.8, M1 ag 0.0779, M1 antag 0.523, D1 mod 0.962 and mHtt clearance -58.9.
CCCCn1c(SCc2cccnc2)nc2c1c(=O)n(C)c(=O)n2C was read as AP complement -3.2, M1 ag 0.744, M1 antag -0.145 and D1 mod 1.71.
Screening C=CCNc1nc2ccccc2nc1NS(=O)(=O)c1cccs1 returned AP complement -14.1, M1 ag -0.114, M1 antag 0.345, D1 mod 6.89*, mHtt clearance 39.6, D1 mod confirm 11704* and Isoprot counter active.
COc1cccc(CNCC(=O)N2C(C)CCCC2C)c1 (centres undefined) was read as AP complement -15.3, M1 ag -0.506, M1 antag 0.224, D1 mod -0.0685 and mHtt clearance 26.7.
For CCn1c(SCc2cccnc2)nc2c1c(=O)n(C)c(=O)n2C the results were AP complement 4.5, M1 ag 0.021, M1 antag 1.15, D1 mod 4.97*, mHtt clearance -0.2, D1 mod confirm 5832*, D1 no dopamine 1320 and Isoprot counter inactive.
For CCOC(=O)c1cnc(-n2nc(C)cc2C)nc1Nc1ccc2c(c1)OCO2 the results were AP complement -1.5, M1 ag 0.22, M1 antag -0.565 and D1 mod 1.79.
`CCOC(=O)c1c(NS(C)(=O)=O)sc2c1CCC(C)C2` (centres undefined) gave AP complement 4.5, M1 ag 0.604, M1 antag 0.42, D1 mod 9.21*, mHtt clearance -52.5, D1 mod confirm 13356*, D1 no dopamine 1660 and Isoprot counter active.
For CC1(C)CC(=O)c2sc(NC(=O)c3ccc4ncsc4c3)nc2C1 the results were mHtt clearance -379.3.
For COc1cccc(-c2cc3nc(-c4ccccc4)cc(N4CCC5(CC4)OCCO5)n3n2)c1 the results were AP complement 16.8, M1 ag 0.571, M1 antag 0.0681 and D1 mod -0.294.
Screening Cn1c(=O)c2c(-c3ccc(C(C)(C)C)cc3)n(N3CCOCC3)cc2n(C)c1=O returned AP complement 14.0, M1 ag -1.2, M1 antag -0.211, D1 mod 3.8*, mHtt clearance -6.1, D1 mod confirm 9948*, D1 no dopamine 1848 and Isoprot counter inactive.
CCOC(=O)C1=C(C)NC(=O)NC1c1ccc(NC(C)=O)cc1 (centres undefined) was read as AP complement 0.2, M1 ag 0.153, M1 antag -0.011, D1 mod -1.38 and mHtt clearance 33.7.
Screening CCc1ccc(C2=Nn3c(nnc3-c3cccs3)SC2)cc1 returned AP complement 22.8, M1 ag 0.961, M1 antag -0.0104, D1 mod 8.81*, mHtt clearance -35.4, D1 mod confirm 6272*, D1 no dopamine 976 and Isoprot counter inactive.
Screening O=C(NCc1ccco1)C1CCCN(S(=O)(=O)c2cccc3cccnc23)C1 (centres undefined) returned AP complement 3.7, M1 ag 1.69, M1 antag 0.992, D1 mod -0.554 and mHtt clearance 1.6.
`Cn1c(=O)c2c(-c3ccccc3)n(N3CCOCC3)cc2n(C)c1=O` gave AP complement -10.1, M1 ag 0.987, M1 antag 0.833, D1 mod 3.31*, mHtt clearance -17.9, D1 mod confirm 6320*, D1 no dopamine 1616 and Isoprot counter inactive.
`COc1ccc(-c2nc(-c3ccncc3)no2)cc1OC` gave AP complement -12.6, M1 ag 1.21 and M1 antag 0.401.
For CNc1nn(-c2cccc(Cl)c2)nc1N the results were AP complement 3.8, M1 ag 1.51, M1 antag 0.611, D1 mod 4.17*, D1 mod confirm 8344*, D1 no dopamine 1588 and Isoprot counter inactive.
For CCc1nnc(NC(=O)CCC(=O)N2CCN(CCc3ccccc3)CC2)s1 the results were AP complement 15.5, M1 ag -0.323 and M1 antag -0.0781.
For Cc1cccc(NC(=O)Cn2c(=O)oc3ccccc32)c1 the results were AP complement 2.1, M1 ag -1.15, M1 antag 0.166, D1 mod -2.11 and mHtt clearance -29.7.
Cc1ccc(S(=O)(=O)N2CCN(C(=O)COC(=O)c3cc(C)oc3C)CC2)cc1 was read as AP complement 13.1, M1 ag -0.142, M1 antag 0.378, D1 mod 4.32*, mHtt clearance -9.1, D1 mod confirm 6052*, D1 no dopamine 1764 and Isoprot counter inactive.
CCOc1ccccc1Nc1nc(N)nc(CN(C)C2CCCCC2)n1 was read as AP complement 13.4, M1 ag -0.45, M1 antag -0.923 and D1 mod -0.695.
`CCN=C1SC(CC(=O)NC2CCCCC2)C(=O)N1CC` (centres undefined) gave AP complement -10.9, M1 ag 0.213, M1 antag 0.135, D1 mod 0.0485 and mHtt clearance -22.1.
For COc1cc(-c2nnc3sc(C4CCCCC4)nn23)cc(OC)c1OC the results were M1 ag 4.72, M1 antag -0.886, D1 mod 7.42*, mHtt clearance -28.2, D1 mod confirm 15992*, D1 no dopamine 1688 and Isoprot counter active.
